Reference: paper PMC7897483 (Nucleic Acids Research, 2021)

Tests used:
[1] = biological target: hnRNP A18 RNA Recognition Motif (RRM) (Homo sapiens, UniProt Q14011); test: NMR 1H,15N-HSQC chemical shift perturbation; assay type: binding; details: 15N-labeled hnRNP A18 RRM
Outline: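 Construct: human hnRNP A18 RRM (residues 1–92), expressed in E. coli BL21(DE3) as a His6-GB1 fusion in M9 medium with 15N-ammonium chloride, induced with 1 mM IPTG for 16 h at 18°C. Purified by denaturing Ni affinity with on-column refolding, then TEV cleavage.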

[2] = Parallel Artificial Membrane Permeability Assay; assay type: in vitro ADME; details: pH 5.0 and 6.8, room temperature, ∼4 h; data not shown
Outline: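 Test compounds were made up as 10 mM DMSO stocks and filtered (0.2 μm). The assay used stirred PAMPA plates with GIT-0 lipid and an acceptor sink buffer. After permeation, UV spectra from 245 to 498 nm gave relative compound concentrations in the donor and acceptor compartments, from which effective permeability was derived.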

[3] = tested on: colorectal carcinoma RKO cells; test: Cell viability; assay type: cell-based, human; details: 24 h, increasing concentrations
Outline: (§1)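 Cells plated at 10 000 per well and exposed to increasing concentrations of test compound for 24 h. HMEC were cultured per supplier guidance. Viability was read with the ApoTox-Glo viability reagent by fluorescence at 400 nm Ex/505 nm Em. Three replicates; error bars are standard deviation.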

[4] = tested on: normal human mammary epithelial HMEC cells; test: Cell viability; assay type: cell-based; details: 24 h
Outline: as §1

[5] = biological target: T1, His-hnRNP A18 (Homo sapiens, UniProt Q14011); test: RNA band shift; assay type: binding; details: biotinylated hnRNP A18 RNA consensus motif 1
T1 sequence (Q14011 1-172): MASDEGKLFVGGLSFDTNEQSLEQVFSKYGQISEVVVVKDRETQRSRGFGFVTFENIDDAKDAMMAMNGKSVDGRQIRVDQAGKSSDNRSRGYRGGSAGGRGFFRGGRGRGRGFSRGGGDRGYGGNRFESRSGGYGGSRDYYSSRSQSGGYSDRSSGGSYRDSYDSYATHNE
Outline: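 Recombinant full-length human His-hnRNP A18 was expressed in bacteria grown at 30°C. Protein (1 μg) was preincubated 10 min with or without increasing concentrations of test compound. Biotinylated hnRNP A18 motif 1 RNA (51 nt) was then added for 10 min at room temperature. Complexes were resolved on native polyacrylamide gels, transferred to nylon and detected by chemiluminescence with streptavidin-HRP.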

[6] = tested on: pancreatic cancer MiaPaca cells; test: Cell viability; assay type: cell-based, human; details: 24 h, increasing concentrations
Outline: as §1

[7] = biological target: T2, hnRNP A18 (Homo sapiens, UniProt Q14011); test: Cellular thermal shift assay; assay type: cell-based; details: read-out: EC50, hnRNP A18 protection from melting; LOX-IM-VI cells over expressing GFP-hnRNP A18; 3 h; 57°C
T2 sequence (Q14011 1-172): T1 sequence (Q14011 1-172)

[8] = tested on: Glioblastoma D54 cells; test: Cell viability; assay type: cell-based, human; details: D54, 24 h, increasing concentrations
Outline: as §1

[9] = biological target: T3, GST-hnRNP A18 (UniProt Q14011 1-172); test: fluorescence anisotropy
T3 sequence: T1 sequence (Q14011 1-172)

[10] = biological target: T4, His-hnRNP A18 (human, UniProt Q14011 1-172); test: EMSA
T4 sequence: T1 sequence (Q14011 1-172)

Cc1sc(NC(=O)c2ccccc2)nc1OC(=O)c1ccccc1 [VITAS STK508411]
chemical shift perturbations of hnRNP A18 RRM (qualitative) [1]: Chemical shift perturbations were observed
effective permeability (Pe) [2]: > 20 ×10⁻⁶ cm/s
cell viability (relative efficacy) [3]: least effective
toxicity to normal cells [4]: 20–40%
hnRNP A18 RNA binding activity / specificity by RNA band shift [5]: specifically bound hnRNP A18
cell viability (relative efficacy) [6]: least effective
EC50 [7]: 23.8 µM
cell viability (relative efficacy) [8]: least effective

B1: hnRNP A18 motif 1 Fl (ssRNA)
RNA: GCAGAUCCAGGGUGGGAUUUUCUUGAGGAAGUUACAAAUAAGCUUGUUACA
binding result [9]: binds

B2: hnRNP A18 motif 1 Biotin (ssRNA)
RNA: B1 RNA
binding result [10]: binds
